Reference: ChEMBL document CHEMBL3044905, “Level of catechin, myricetin, quercetin and isoquercitrin in buckwheat (Fagopyrum esculentum Moench), changes of their levels during vegetation and their effect on the growth of selected weeds” (J Agric Food Chem, 2009)

Tests used:
Type in all cases: functional, organism-based
[1] = test system: Amaranthus retroflexus; assay: Phytotoxic activity against Amaranthus retroflexus assessed as inhibition of hypocotyl growth at 22 +/-2 degC after 72 hr
Procedure, shortened: (§1)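 Test solutions were made in 90% methanol and applied to filter paper in Petri dishes, with a methanol-only control. Concentrations ranged from 1 to 5000 or 10000 µmol, depending on the compound. After 72 h incubation, root and hypocotyl lengths were measured on at least three replicate plates per concentration. Percentage influence was calculated relative to a distilled-water control, and EC50 (µM) was reported with R2.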

[2] = test system: Achillea millefolium; assay: Phytotoxic activity against Achillea millefolium assessed as inhibition of hypocotyl growth at 22 +/-2 degC after 72 hr; procedure, shortened: as §1
[3] = test system: Trifolium repens; assay: Phytotoxic activity against Trifolium repens assessed as inhibition of hypocotyl growth at 22 +/-2 degC after 72 hr; procedure, shortened: as §1
[4] = test system: Plantago lanceolata; assay: Phytotoxic activity against Plantago lanceolata assessed as inhibition of root growth at 22 +/-2 degC after 72 hr; procedure, shortened: as §1
[5] = test system: Lolium perenne; assay: Phytotoxic activity against Lolium perenne (perennial ryegrass) assessed as inhibition of root growth at 22 +/-2 degC after 72 hr; procedure, shortened: as §1
[6] = test system: Echinochloa crus-galli; assay: Phytotoxic activity against Echinochloa crus-galli (barnyard grass) assessed as inhibition of hypocotyl growth at 22 +/-2 degC after 72 hr; procedure, shortened: as §1
[7] = test system: Amaranthus retroflexus; assay: Phytotoxic activity against Amaranthus retroflexus assessed as inhibition of root growth at 22 +/-2 degC after 72 hr; procedure, shortened: as §1
[8] = test system: Trifolium repens; assay: Phytotoxic activity against Trifolium repens assessed as inhibition of root growth at 22 +/-2 degC after 72 hr; procedure, shortened: as §1
[9] = test system: Sinapis alba; assay: Phytotoxic activity against Sinapis alba assessed as inhibition of hypocotyl growth at 22 +/-2 degC after 72 hr; procedure, shortened: as §1
[10] = test system: Plantago lanceolata; assay: Phytotoxic activity against Plantago lanceolata assessed as inhibition of hypocotyl growth at 22 +/-2 degC after 72 hr; procedure, shortened: as §1
[11] = test system: Sinapis alba; assay: Phytotoxic activity against Sinapis alba assessed as inhibition of root growth at 22 +/-2 degC after 72 hr; procedure, shortened: as §1
[12] = test system: Lolium perenne; assay: Phytotoxic activity against Lolium perenne (perennial ryegrass) assessed as inhibition of hypocotyl growth at 22 +/-2 degC after 72 hr; procedure, shortened: as §1
[13] = test system: Echinochloa crus-galli; assay: Phytotoxic activity against Echinochloa crus-galli (barnyard grass) assessed as inhibition of root growth at 22 +/-2 degC after 72 hr; procedure, shortened: as §1
[14] = test system: Achillea millefolium; assay: Phytotoxic activity against Achillea millefolium assessed as inhibition of root growth at 22 +/-2 degC after 72 hr; procedure, shortened: as §1

SMILES: Oc1cc(O)c2c(c1)O[C@H](c1ccc(O)c(O)c1)[C@@H](O)C2 [CIANIDANOL]
- EC50 [1]: 9300 µM
- EC50 [2]: 527 µM
- EC50 [3]: 169 µM
- EC50 [4]: 55 µM
- EC50 [5]: 377 µM
- EC50 [6]: 148 µM
- EC50 [7]: 2830 µM
- EC50 [8]: 433 µM
- EC50 [9]: 780 µM
- EC50 [10]: 360 µM
- EC50 [11]: 445 µM
- EC50 [12]: 120 µM
- EC50 [13]: 362 µM
- EC50 [14]: 472 µM

SMILES: O=c1c(O)c(-c2ccc(O)c(O)c2)oc2cc(O)cc(O)c12 [QUERCETIN]
- EC50 [5]: 273 µM
- EC50 [9]: 12800 µM
- EC50 [11]: 7050 µM
- EC50 [12]: 183 µM

SMILES: O=c1c(O[C@@H]2O[C@H](CO)[C@@H](O)[C@H](O)[C@H]2O)c(-c2ccc(O)c(O)c2)oc2cc(O)cc(O)c12 [ISOQUERCETIN]
- EC50 [4]: 54600 µM
- EC50 [5]: 90100 µM
- EC50 [6]: 35200 µM
- EC50 [9]: 9560 µM
- EC50 [10]: 37100 µM
- EC50 [11]: 5910 µM
- EC50 [12]: 33800 µM
- EC50 [13]: 89100 µM
